Source: PubChem (Johns Hopkins Ion Channel Center)
An excerpt weighted towards active compounds, which were near 3.5% of everything screened.
MrgX1 antag: human MrgX1 receptor antagonism, primary screen | 310,000 tested, 1.3% active | B-score at 10 µM | MRGX1-HEK293 calcium flux, Fluo-4, BAM8-22 antagonism; active compounds read low | Q96LB2;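 active = calcium-response B-score plate-corrected more than 3 library SD below zero, starting fluorescence within 5 deviations, no agonist response on first addition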;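 also: peak minus trough fluorescence over baseline after final BAM8-22 challenge near maximal dose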
Target sequence (Q96LB2 whole entry, looked up): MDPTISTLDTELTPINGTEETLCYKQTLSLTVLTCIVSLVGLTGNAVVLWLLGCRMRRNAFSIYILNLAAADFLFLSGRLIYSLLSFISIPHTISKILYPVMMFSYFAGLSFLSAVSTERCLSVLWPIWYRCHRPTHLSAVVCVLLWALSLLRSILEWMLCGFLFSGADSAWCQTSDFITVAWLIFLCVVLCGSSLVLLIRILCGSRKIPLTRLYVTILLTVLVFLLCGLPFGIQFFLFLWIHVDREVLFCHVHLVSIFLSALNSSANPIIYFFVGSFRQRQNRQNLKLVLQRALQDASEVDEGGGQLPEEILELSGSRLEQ
MrgX1 agonist: human MrgX1 receptor agonism, primary screen. AID 588627. MrgX1-HEK293 cells, Fluo-4 calcium fluorescence, agonist mode; active compounds read high. 310,000 tested, 0.44% active. B-score at 10 µM;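 active = calcium response B-score plate-corrected fluorescence ratio at least 3 library SD, with starting fluorescence B-score inside 5 SD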
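Material: MrgX1-expressing HEK293 cells; input: 15,000 cells per well; doses: test compound given as first of three sequential additions; schedule: overnight plating before 1 h dye loading; technique: Fluo-4 NW calcium-flux fluorescence, kinetic read; evaluation: baseline-normalised fluorescence change ratio, B-scored; control set: plate-wise positive and negative controls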
MrgX1 allo act: allosterically activates human MrgX1 receptor signaling; Q96LB2; MrgX1-HEK293, Fluo-4 calcium flux, FDSS; active compounds read high; B-score at 10 µM; 310,000 tested, 0.63% active;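 active = plate-corrected calcium response at least 3 library SD above typical, normal starting fluorescence, not activating the receptor alone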;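 also: compound read alongside a low EC10 to EC30 dose of BAM8-22 agonist; peak minus trough fluorescence over baseline measured at the second addition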
RGS4 block: inhibitors of human RGS4 | P49798 | HEK293 M3R/RGS4 inducible, Fluo-4 calcium flux; active compounds read high; triggered by carbachol at its EC20 | B-score at 10 µM | 310,000 tested, 0.45% active | AID 463165;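 active = B-score, a plate-corrected calcium signal, over three deviations above library mean, with baseline fluorescence within five deviations of library mean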;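 also: RGS4 expression induced by doxycycline in cells with stable M3 receptor; B-score is computed from the integrated fluorescence ratio over baseline after carbachol; higher B-score means a larger calcium signal and so more RGS4 inhibition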
Target sequence (P49798 whole entry, looked up): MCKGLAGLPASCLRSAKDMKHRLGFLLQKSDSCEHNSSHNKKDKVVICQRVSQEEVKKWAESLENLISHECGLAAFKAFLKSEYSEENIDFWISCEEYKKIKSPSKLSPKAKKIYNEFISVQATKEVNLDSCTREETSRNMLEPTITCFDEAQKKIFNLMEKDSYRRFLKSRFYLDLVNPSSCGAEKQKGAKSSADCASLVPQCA
RGS4 act: RGS4 potentiation or activation; HEK293 M3R/inducible RGS4, carbachol calcium flux Fluo4; active compounds read low; B-score at 10 µM; 310,000 tested, 0.92% active;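 active = B-score of the integrated calcium signal more than 4 SD below the library mean, with starting fluorescence not abnormally high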;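 also: negative B-score means reduced calcium response which marks RGS4 activation or potentiation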
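Detection: kinetic calcium fluorescence imaging with Fluo4-AM dye, 2 µM / Material: HEK293 cells with stable M3R and inducible RGS4 / Schedule: recording 10 s baseline at 1 Hz, 100 s post-agonist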
Starred values were filed as active, the others as inactive; i = inactive; . = not tested or not shown.

SMILES	MrgX1 antag	MrgX1 agonist	MrgX1 allo act	RGS4 block	RGS4 act
COc1ccccc1NC(=O)COC(=O)Cc1c[nH]c2ccccc12	i	i	i	i	i
Cc1ccccc1OCC(=O)N/N=C/c1ccc2c(c1)OCCO2	i	i	6.54*	i	i
CCCNC(=O)CN(CCc1ccccc1)S(C)(=O)=O	i	i	i	i	i
CCOC(=O)CCc1c(C)nc2cc(-c3ccccc3OC)[nH]n2c1=O	i	i	i	i	i
O=C(c1cnn2c(C(F)(F)F)cc(-c3ccccc3)nc12)N1CCCCC1c1cccnc1 (configuration not stated)	i	i	i	i	i
C/C(=N\N=C1\NC(=O)C(CC(=O)Nc2ccc(Cl)cc2)S1)c1ccco1 (configuration not stated)	i	i	i	i	i
C=CCOc1ccc(/C=C2\SC(=S)N(C(C(=O)O)c3ccccc3)C2=O)cc1 (configuration not stated)	.	.	.	i	-9.26*
COc1ccc(N=C2S/C(=C\c3ccc(N4CCOCC4)o3)C(=O)N2CCc2c[nH]c3ccccc23)cc1	-7.14*	i	i	i	i
CCN(CC)CCCN(Cc1cc2cc3c(cc2[nH]c1=O)OCO3)C(=S)NCCOC	i	i	i	i	i
COCCn1c(=NC(=O)/C=C/c2ccccc2)sc2cc(NC(C)=O)ccc21	-4.92*	i	i	i	i
CCCCCCCCCCCCN1[C@@H](CC(=O)OC)c2cc(C(F)(F)F)ccc2S1(=O)=O	-5.78*	i	i	i	i
O=C(COC(=O)/C=C/c1cn(-c2ccccc2)nc1-c1ccc2c(c1)OCCO2)NC1CCS(=O)(=O)C1 (configuration not stated)	i	i	i	i	-8.5*
CCCCCCCCNC(=O)/C(C#N)=C/c1ccccc1[N+](=O)[O-]	i	i	i	i	-7.9*
O=C(Nc1ncc2c(n1)-c1ccccc1OC2)c1ccc(F)cc1	i	i	i	i	i
CCCCC[C@H](O)/C=C/[C@H]1CCC(=O)[C@@H]1CCCCCCC(=O)N1CCCCC1CO (some centres not stated)	i	48.3*	i	i	-8.47*
Cc1cc2cc(CCNC(=O)c3ccc(Br)o3)c(=O)[nH]c2cc1C	i	i	i	i	i
O=C(N/N=C/c1nn(-c2ccccc2)cc1-c1ccc(Cl)cc1)c1ccncc1	i	i	i	i	i
COc1cccc(C2C3=C(N=c4s/c(=C\c5ccc(OCC(=O)O)cc5)c(=O)n42)c2ccccc2CC3)c1 (configuration not stated)	-7.51*	i	i	i	-8.42*
COc1cc(/C=C2\SC(=S)N(NC(=O)c3ccccc3O)C2=O)ccc1O	i	40.2*	i	i	i
COc1ccc(OC)c(N(CC(=O)N2CCCCC2)S(=O)(=O)c2ccc(OC)c(OC)c2)c1	i	i	i	i	i
COc1cccc(NC(=O)Cc2nnc(SCC(=O)NC3CCCCC3)n2C)c1	i	i	i	i	i
Cc1c(C)c(C)c(CO/N=C/c2cccs2)c(C)c1C	i	i	8.16*	i	i
CCCCN(C(=O)CSc1nnc(-c2ccccc2OC)n1C)c1c(N)n(Cc2ccccc2)c(=O)[nH]c1=O	i	i	i	i	i
CCN(CC)CC#CCOC(=O)C(O)(c1ccccc1)C1CCCCC1 (configuration not stated)	i	i	i	i	-7.02*
CCOC(=O)c1oc2ccccc2c1NC(=O)CN1CCOCC1	i	i	i	i	i
SMILES	MrgX1 antag	MrgX1 agonist	MrgX1 allo act	RGS4 block	RGS4 act
CCOc1ccc(C(=O)NNC2CC(=O)N(CCc3ccccc3)C2=O)cc1OC (configuration not stated)	-5.46*	i	i	i	i
C=C1C(=O)C=C2CN(C(=O)c3ccccc3)[C@@](Cc3ccc(F)cc3)(C(=O)OC)[C@@H]12	i	46.5*	i	15.4*	i
O=C(N/N=C/c1ccc(OC(=O)c2ccccc2Cl)cc1)c1cc(O)cc(O)c1	i	i	i	i	-7.59*
Cc1cccc(NS(=O)(=O)c2ccc3c(c2)Cc2cc(S(=O)(=O)Nc4cccc(C)c4C)ccc2-3)c1C	i	i	i	.	.
CC(C)(C)c1nc2c(Br)cc(Br)cc2c(=O)o1	i	i	i	i	i
O=C(NCCN1C(=O)S/C(=C\c2cccs2)C1=O)[C@H](Cc1ccccc1)N1C(=O)c2ccccc2C1=O	-8.4*	i	i	i	i
Cc1ccc(C)c(NS(=O)(=O)c2c(C)nc3sccn3c2=O)c1	i	i	i	i	i
CCN(CC(=O)Nc1ccccc1C(F)(F)F)C(=O)CCOc1ccc(C)cc1	i	i	i	i	i
O=C(CO/N=C/c1ccc(OC(F)F)cc1)NC1CCCCCC1	i	i	i	i	i
Cc1oc(-c2cccc(Cl)c2)nc1CN1CCCC(C(=O)NC(C)c2ccc3c(c2)OCCO3)C1 (configuration not stated)	i	i	i	i	-6.96*
O=C(NCCCC1CCCC1)C1CCC(=O)N(Cc2cccc(C(F)(F)F)c2)C1 (configuration not stated)	i	i	i	i	i
O=C(Nc1ccc(Cl)c(Cl)c1)OCCNC(=O)c1cccc(Cl)c1	-5.34*	i	i	i	i
Fc1ccc(CNc2nc(-c3cccnc3)nc3ccccc23)cc1	i	34.6*	i	i	-7.08*
CC(C)CC(NC(=O)c1ccccc1)C(=O)N/N=C/c1ccco1 (configuration not stated)	i	30.2*	i	i	i
Cc1ccc(S(=O)(=O)CCC(=O)OCC(=O)NCc2ccc(Cl)cc2)cc1	i	i	i	i	i
CC(C)(C)c1ccc(C(=O)NC(=S)NNC(=O)c2cccs2)cc1	i	46.6*	i	i	i
Cc1ccc(S(=O)(=O)N2CCN(C)CC2)cc1[N+](=O)[O-]	-4.91*	i	i	i	i
Cc1sc(NC(=O)c2ccco2)c(C(c2cccnc2)N2CCC(C)CC2)c1C (configuration not stated)	i	i	i	i	-7.93*
O=C(c1ccco1)N1CCN(c2ncnc3sc4c(c23)CCC4)CC1	i	i	i	i	-7.15*
COc1ccc(/C=C(\C#N)c2nc3ccccc3[nH]2)cc1O	.	.	.	i	i
O=C(CN1CCN(c2ccc(Cl)cc2[N+](=O)[O-])CC1)N1CCOCC1	i	i	i	i	i
COc1ccc(CCNc2oc(Cc3cccc4ccccc34)nc2C#N)cc1OC	i	i	i	i	i
CCN(CC)C1CCN(C(=O)CCn2nnnc2CN2CCOCC2)C1 (configuration not stated)	i	i	i	i	i
